Laboratory results from ChEMBL document CHEMBL4011643, “Triaryl Benzimidazoles as a New Class of Antibacterial Agents against Resistant Pathogenic Microorganisms” (J Med Chem, 2017).
≈ marks a conversion by molar mass, not a printed value.

Key:
Assay type in all cases: functional
[1] = test system: Enterococcus faecalis; experiment: Antibacterial activity against vancomycin-resistant Enterococcus faecalis NCTC 12201 after 20 hrs by broth microdilution method; conditions: NCTC 12201, 20 h
Method in brief: (§1)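 Broth microdilution in Tryptic Soy Broth; growth read as OD600 after 20 h. MIC taken as the lowest drug concentration giving OD600 below 0.1. Run in triplicate.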

[2] = test system: Staphylococcus aureus; experiment: Antibacterial activity against methicillin-resistant Staphylococcus aureus EMRSA-15 after 20 hrs by broth microdilution method; conditions: EMRSA-15, 20 h; method in brief: as §1
[3] = test system: Enterococcus faecium; experiment: Antibacterial activity against vancomycin-resistant Enterococcus faecium NCTC 12204 after 20 hrs by broth microdilution method; conditions: NCTC 12204, 20 h; method in brief: as §1
[4] = test system: Enterococcus faecalis; experiment: Antibacterial activity against vancomycin-sensitive Enterococcus faecalis NCTC 775 after 20 hrs by broth microdilution method; conditions: NCTC 775, 20 h
Method in brief: (§2)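 Broth microdilution in Tryptic Soy Broth, done in triplicate. Growth was read as OD600 after 20 h. MIC is the lowest drug concentration giving OD600 below 0.1.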

[5] = test system: Staphylococcus aureus; experiment: Antibacterial activity against methicillin-resistant Staphylococcus aureus MRSA252 after 20 hrs by broth microdilution method; conditions: MRSA252, 20 h; method in brief: as §1
[6] = test system: Staphylococcus aureus; experiment: Antibacterial activity against methicillin-sensitive Staphylococcus aureus ATCC 9144 after 20 hrs by broth microdilution method; conditions: ATCC 9144, 20 h; method in brief: as §2

## CCN(CC)CCCNC(=O)c1ccc2c(c1)nc(C)n2-c1ccc(-c2cccc(NC(=O)c3ccc4nc(C)[nH]c4c3)c2)cn1
[1]
  MIC: > 128 µg/mL
[2]
  MIC: > 128 µg/mL

## CC1(C)S[C@@H]2[C@H](NC(=O)[C@H](N)c3ccc(O)cc3)C(=O)N2[C@H]1C(=O)O [AMOXICILLIN]
[1]
  MIC: 0.5 µg/mL (≈ 1.37 µM)
[3]
  MIC: 16 µg/mL (≈ 43.8 µM)
[4]
  MIC: 0.5 µg/mL (≈ 1.37 µM)
[2]
  MIC: 128 µg/mL (≈ 350 µM)
[5]
  MIC: > 128 µg/mL
[6]
  MIC: 1 µg/mL (≈ 2.74 µM)

## Cc1nc2ccc(C(=O)Nc3cccc(-c4ccc(-n5c(C)nc6cc(C(=O)NCCCN7CCOCC7)ccc65)nc4)c3)cc2[nH]1
[1]
  MIC: > 128 µg/mL
[2]
  MIC: > 128 µg/mL

## Cc1nc2cc(C(=O)NCCCN(C)C)ccc2n1-c1ccc(-c2cccc(N)c2)cn1
[1]
  MIC: > 128 µg/mL
[2]
  MIC: > 128 µg/mL
